The list is not random: actives were taken first. Their share in the collection is about 3.8%.
MPTP inh: inhibitors of mitochondrial permeability transition pore | inhibition, % at 10 µM | AID 602449 | isolated mouse mitochondria, Ca2+ swelling absorbance, 30 min | hit rate 1.4% among 360,000;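 active = inhibition of 50% or more, scaled per plate between neutral and stimulator controls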
B2AR ag: human beta-2 adrenergic receptor agonism by FAP. P07550. Am2.2-beta2AR cells, FAP receptor internalization, flow cytometry. response, % (test concentration not listed). hit rate 0.43% among 340,000. AID 504454;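 active = response above a set limit, near 3 SD of response in nonfluorescent compounds, cut at about 42% in these data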
Target sequence (P07550 whole entry, looked up): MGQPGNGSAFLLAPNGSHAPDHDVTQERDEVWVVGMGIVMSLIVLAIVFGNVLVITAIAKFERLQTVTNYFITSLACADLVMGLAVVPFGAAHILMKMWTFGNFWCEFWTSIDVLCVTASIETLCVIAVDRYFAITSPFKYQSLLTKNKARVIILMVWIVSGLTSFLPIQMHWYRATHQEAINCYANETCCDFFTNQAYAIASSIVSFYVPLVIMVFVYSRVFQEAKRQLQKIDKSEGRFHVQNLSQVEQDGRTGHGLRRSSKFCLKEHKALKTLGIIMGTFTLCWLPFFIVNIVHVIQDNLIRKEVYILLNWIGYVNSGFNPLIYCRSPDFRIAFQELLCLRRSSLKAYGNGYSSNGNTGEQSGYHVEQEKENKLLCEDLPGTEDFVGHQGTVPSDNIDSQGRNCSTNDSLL
T cell modulator: modulates CD8 T cell binding to vesicles; 2C CD8+ T cell-vesicle binding, flow cytometry; active compounds read low; response (vesicle binding), % at 7 µM; hit rate 0.068% among 330,000;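 active = response, share of CD8 T cells binding vesicles, and their 90th percentile fluorescence all below set limits, cut at about 80% in these data, passing the limit was not always enough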;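 also: values below 100% mean blocked vesicle binding to the CD8+ T cells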
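Incubation: binding step 1.5 h, 37 °C, antibody labelling 20 min, ice; system: murine 2C transgenic CD8+ T lymphocytes; technique: cytometric PE anti-B7-1 and Alexa647 anti-CD8 signals after 1% paraformaldehyde fixation; also added: QL9-charged Drosophila Ld/ICAM-1/B7-1 vesicles; control set: naked versus QL9-loaded vesicles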
V-ATPase pHluor: alters yeast V-ATPase proton transport; AID 504577; hit rate 0.37% among 350,000; S. cerevisiae, pHLuorin cytosolic pH fluorescence; response, % at 10 µM; in the data active = response mostly above about 7.3%, no sharp cut-off; inactive = mostly below about 5.4%; also: actives read high
rCAG RNA binder: binds r(CAG) RNA repeats. r(CAG) RNA repeat, TO-PRO-1 dye displacement fluorescence. inhibition, % at 3 µM. hit rate 1.3% among 370,000;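 active = inhibition above the plate cutoff, the mean of all test compounds on that plate plus 3 SD, cut at about 35% in these data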;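 also: higher means more dye released from RNA so lower well fluorescence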
Granule exo inh: lytic granule exocytosis inhibition; TALL-104 LAMP-1 surface exposure, flow cytometry; cells stimulated with thapsigargin and PMA; inhibition, % at 10 µM; hit rate 0.66% among 360,000;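 active = inhibition above about 55%, limit read from the data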
VATPase regulator: regulators of yeast V-ATPase proton transport | shares compounds with V-ATPase pHluor | S. cerevisiae pHLuorin cytosolic pH | response, % at 10 µM | hit rate 2% among 980 | AID 602197; in the data active = response above about 24%
A number is an active result; 0 = inactive; - = not tested or not shown.

SMILES | MPTP inh | B2AR ag | T cell modulator | V-ATPase pHluor | rCAG RNA binder | Granule exo inh | VATPase regulator
COc1cccc(NC(=S)N(CCCN2CCCC2)Cc2cccn2Cc2ccc(Cl)cc2)c1 | 0 | 0 | 0 | 0 | - | 0 | -
Cc1ccc(NC(=O)CS(=O)Cc2nc(-c3ccc(C)cc3)oc2C)cc1 (stereo not drawn) | 0 | 0 | 0 | 11 | 0 | 0 | 0
COc1cccc(NC(=S)NNC(=O)c2ccccc2OC(F)F)c1 | 0 | 0 | 0 | 9.4 | 0 | 0 | 0
CCCCSCCCNC(=O)CCCN1C(=O)c2ccccc2Sc2ncccc21 | 0 | 0 | 0 | 0 | 0 | 0 | -
Cc1cc(NC(=O)c2cc(-c3ccc(Br)cc3)on2)no1 | 0 | 0 | 0 | 10.1 | 0 | 0 | 0
CCc1ccc(C(=O)Nc2cccc(-c3nn[nH]n3)c2)s1 | 0 | 0 | 0 | 0 | 0 | 0 | -
O=C(CCC(=O)c1ccc(F)cc1)NCc1ccccc1C(F)(F)F | 0 | 0 | 0 | 0 | 0 | 0 | 0
c1ccc(Cn2nnnc2CN2CCN(Cc3ccc4c(c3)OCO4)CC2)cc1 | 0 | 0 | 0 | 6.8 | 0 | 0 | 0
O=C1c2cccc(O)c2C(=O)c2c(O)cc(CO)cc21 | - | - | 0 | - | - | - | -
O=C(NCCCCNC(=O)c1ccc(F)cc1)c1ccc(F)cc1 | 0 | 0 | 0 | 0 | 0 | 0 | 0
N#CC(C(=O)Nc1cccc(Cl)c1)=C1Nc2ccccc2N1 | 0 | 0 | 0 | 0 | 0 | 0 | -
CCN(C(=O)[C@@H](C1CC1)[C@@H](O)c1ccc(C(C)=O)cc1)c1ccccc1 | - | - | - | - | 0 | - | -
Cc1ccc(NC(=O)c2ccncc2)cc1S(=O)(=O)N(C)C | 0 | 0 | 0 | 0 | 0 | 0 | -
C[C@@H]1OC(C2CCCCC2)N(C)[C@H]2C[C@H]3c4cc(-c5ccc6c(c5)OCO6)ccc4CCN3C[C@@H]12 (stereo partly drawn) | - | - | - | - | 0 | - | -
COC(C(=O)Nc1c(F)cccc1F)c1ccccc1 (stereo not drawn) | 0 | 0 | 0 | 10 | 0 | 0 | 0
COc1ccc(S(=O)(=O)N2CCC(O)(c3ccc(Cl)cc3)CC2)cc1 | 0 | 0 | 0 | 0 | 0 | 0 | -
O=C1NC(=O)C(=Cc2ccccc2[N+](=O)[O-])S1 | 0 | 0 | - | 0 | 0 | 0 | -
O=C(Nc1ccn(Cc2c(F)c(F)cc(F)c2F)n1)c1cccc(Cn2cc([N+](=O)[O-])cn2)c1 | 0 | 0 | 0 | 19 | 0 | 0 | 0
O=C1C2CCCCN2C(=O)N1CCN1CCN(c2cccc(Cl)c2)CC1 (stereo not drawn) | 0 | 0 | - | 6.3 | 0 | 0 | 0
Cc1ccccc1N=Nc1c(N)[nH]n(-c2ccccc2)c1=O | - | - | - | - | 0 | - | -
COc1ccc(C(=O)CNc2ccccc2C#N)cc1 | 0 | 0 | 0 | 9.3 | 0 | 0 | 0
Cc1cccc(-n2nc([N+](=O)[O-])c(=NC3CCN(Cc4ccccc4)CC3)n2O)c1 | 0 | 0 | 0 | 12.7 | 0 | 0 | 0
Cc1cc(C)c(OCCOCCN2CCNCC2)c(C)c1 | 0 | 0 | 0 | 16.4 | 0 | 0 | 0
CCC1Oc2ccc(C)cc2N(CC(=O)NCc2cccs2)C1=O (stereo not drawn) | 0 | 0 | 0 | 0 | 0 | 0 | -
c1cnc(N2CCSCC2)nc1 | 0 | 0 | 0 | 10 | 0 | 0 | 0
SMILES | MPTP inh | B2AR ag | T cell modulator | V-ATPase pHluor | rCAG RNA binder | Granule exo inh | VATPase regulator
c1ccc(CSC2=NCCCN2)cc1 | 0 | 0 | 0 | 0 | 0 | 0 | 0
CCCCN1CCN(C(=O)c2ccc(CNC(=O)c3cccc(Br)c3)cc2)CC1 | - | - | - | - | 0 | - | -
CN(C)c1ccc(NS(=O)(=O)c2cc(Cl)ccc2Cl)cc1 | 0 | 0 | 0 | 0 | 0 | 0 | -
Cc1ccc(-c2cc(-c3nnc(SCC(=O)N4c5ccccc5Sc5ccc(Cl)cc54)n3N)[nH]n2)cc1 | - | - | - | - | 0 | - | -
CCCCNC(=O)NS(=O)(=O)c1ccc(NC(=O)CSc2nnc(-c3ccc(Cl)cc3)n2N)cc1 | - | - | - | - | 0 | - | -
O=C(Nc1cccnc1)c1ccc(COc2cc(Cl)ccc2Cl)o1 | 0 | 0 | 0 | 0 | 0 | 0 | -
Cn1cccc1C(=O)OCC(=O)N1CCN(c2ccccc2)CC1 | 0 | 0 | 0 | 9.8 | 0 | 0 | 0
COC(=O)c1c(C)[nH]c(C)c1-c1cccc([N+](=O)[O-])c1 | 0 | 0 | 0 | 0 | 0 | 0 | -
CS(=O)(=O)N1CCC[C@]2(CC[C@H](CCC#N)O2)C1 | - | - | - | - | 0 | - | -
O=C(Nc1sc2c(c1C(=O)O)CCCC2)c1ccc(F)cc1 | 0 | 0 | 0 | 0 | 0 | 0 | -
COC(=O)[C@]12C[C@H](CC(=O)NCc3ccc(C)o3)C(=O)N(CCc3ccc(OC)c(OC)c3)C1=C[C@H](C(C)C)O[C@@H]2C1CC1 | - | - | - | - | 0 | - | -
CCOC(=O)C1=NOC(C(=O)NCc2ccccc2)(C(=O)c2ccc(OC)cc2)C1 (stereo not drawn) | - | - | - | - | 0 | - | -
Clc1ccccc1N1CCN(C2=Nc3ccccc3Sc3ccccc32)CC1 | - | - | - | - | 0 | - | -
COC(=O)COc1ccc(-c2ccc(F)cc2)cc1C=O | 0 | 0 | 0 | 6.2 | 0 | 0 | 0
C=CCN1C(=O)[C@@H](CC(=O)NCc2cccc3ccccc23)[C@]2(C(=O)OC)CCCCC=C12 | - | - | - | - | 0 | - | -
Cc1ccc(C(=O)Nc2ncc(C)s2)o1 | 0 | 0 | 0 | 8.8 | 0 | 0 | 0
O=C(NCCc1ccccc1Cl)[C@@H]1CCCN1C(=O)[C@@H](NC(=O)N1CCOCC1)c1ccccc1 | - | - | - | - | 0 | - | -
Nc1cccc(P(=O)(c2ccccc2)c2ccccc2)c1 | 0 | 0 | 0 | 9.6 | 0 | 0 | 0
O=c1c(C=Nc2ccc(Cl)cc2)c[nH]n1-c1cccc(Cl)n1 | 0 | 0 | 0 | 11 | 0 | 0 | 0
Cc1cc(/C=N/n2cnnc2)c(C)n1-c1ccc(Cl)cc1 | 0 | 0 | 0 | 0 | 0 | 0 | -
O=C(O)c1ccc(/C=N\Nc2ccc(S(=O)(=O)N3CCOCC3)cc2[N+](=O)[O-])cc1 | 0 | 0 | 0 | 0 | 0 | 0 | -
CCC1(CC)NC(=O)N(CC(=O)OC(C)C(=O)Nc2cc([N+](=O)[O-])ccc2OC)C1=O (stereo not drawn) | 0 | 0 | 0 | 11 | 0 | 0 | 0
C=CCN1C(=O)[C@@H](CC(=O)NCc2cccs2)[C@]2(C(=O)OCC)CCCCC/C=C/12 | - | - | - | - | 0 | - | -
Cc1nnc(NC(=O)c2c(-c3ccccc3Cl)noc2C)s1 | 0 | 0 | 0 | 0 | 0 | 0 | -
CCC1Oc2ccccc2N(CC(=O)NCc2cccs2)C1=O (stereo not drawn) | 0 | 0 | 0 | 12 | 0 | 0 | 0
SMILES | MPTP inh | B2AR ag | T cell modulator | V-ATPase pHluor | rCAG RNA binder | Granule exo inh | VATPase regulator
CCCCn1c(N)c(N(CC(C)C)C(=O)CC2OC(=O)c3ccccc32)c(=O)[nH]c1=O (stereo not drawn) | 0 | 0 | 0 | 10.7 | 0 | 0 | 0
CCOC(=O)c1c(C)[nH]c(C(=O)COC(=O)c2cnc(C)cn2)c1C | 0 | 0 | 0 | 11 | 0 | 0 | 0
CCOc1ccc(NC(=O)CCC(=O)NNC(=O)c2ccco2)cc1 | 0 | 0 | 0 | 9.2 | 0 | 0 | 0
COc1ccccc1C/C(N)=N/OC(=O)c1ccc2c(c1)OCO2 | 0 | 0 | 0 | 8.5 | 0 | 0 | 0
COc1ccc(-c2cc(C(=O)N(C3CCCCC3)C3CCCCC3)no2)cc1 | - | - | - | - | 0 | - | -
COC(=O)c1cc(NC(=O)c2ccc(-c3ccccc3)cc2)ccc1Cl | 0 | 0 | 0 | 0 | 0 | 0 | -
O=C(Oc1coc(CSc2nnc(NC(=O)c3cccs3)s2)cc1=O)c1ccccc1 | 0 | 0 | 0 | 9.3 | 0 | 0 | 0
COC(=O)C1=C(C)N(Cc2cccc(C(F)(F)F)c2)C(=NCC2CC2)NC1c1cccc(C(F)(F)F)c1 (stereo not drawn) | - | - | - | - | 0 | - | -
O=C(CSc1n[nH]c(-c2ccco2)n1)Nc1ccccc1Cl | 0 | 0 | 0 | 12 | 0 | 0 | 0
